Series [1] has as its system Rat. The experiment in a line: concentration in plasma after dosing. The note with it: 5 min; dosed: Wyeth-14643; 2.0 mg/kg; oral; Male; Sprague-Dawley.
Series [2] has as its system Rat. The experiment in a line: concentration in plasma after dosing. The conditions noted are these: 0.25 h; dosed: Wyeth-14643; 5.0 mg/kg; oral; Male; Sprague-Dawley.
Series [3] deals with Rat. The experiment in a line: concentration in heart after dosing. The conditions noted are these: 4 h; dosed: Bis 2-Chloroethoxy Methane; 20 mg/kg; iv; Female; F344.
The subject of series [4] is Rat. The experiment in a line: concentration in heart after dosing. The note with it: 20 min; dosed: Bis 2-Chloroethoxy Methane; 20 mg/kg; iv; Female; F344.
The subject of series [5] is Rat. Kind of series: concentration in plasma after dosing. The conditions noted are these: 3 h; dosed: Bis 2-Chloroethoxy Methane; 20 mg/kg; iv; Female; F344.
Series [6] has as its system Rat. The experiment in a line: concentration in plasma after dosing. The note with it: 2 h; dosed: Bis 2-Chloroethoxy Methane; 40 mg/kg; iv; Male; Harlan Sprague Dawley.
Series [7] deals with Rat. Kind of series: concentration in liver after dosing. The conditions noted are these: 1 h; dosed: Fluorotelomer alcohol 8+2; 24 mg/kg; oral; Male; Harlan Sprague Dawley.
Series [8] relates to Rat. Kind of series: concentration in plasma after dosing. The note with it: dosed: Fluorotelomer alcohol 8+2, 40 mg/kg, iv, Female, Harlan Sprague-Dawley.
Series [9] deals with Rat. The experiment in a line: concentration in kidney after dosing. The conditions noted are these: 0.5 h; dosed: Fluorotelomer alcohol 8+2; 80 mg/kg; oral; Female; Harlan Sprague Dawley.
Series [10] deals with Rat. Kind of series: concentration in plasma after dosing. The conditions noted are these: dosed: Fluorotelomer alcohol 8+2, 12 mg/kg, oral, Male, Harlan Sprague Dawley.
Series [11] relates to Rat. Kind of series: concentration in plasma after dosing. The note with it: 3 h; dosed: Di-n-butyl phthalate; 100 mg/kg; oral; Male; Sprague-Dawley.
For series [12], the system named is Rat. The experiment in a line: concentration in plasma after dosing. The conditions noted are these: 1 h; dosed: Di-n-butyl phthalate; 50 mg/kg; oral; Male; Sprague-Dawley.
For series [13], the system named is Rat. The experiment in a line: concentration in plasma after dosing. The note with it: 0.5 h; dosed: Di-n-butyl phthalate; 100 mg/kg; oral; Male; Sprague-Dawley.
In series [14] the test system is Rat. Kind of series: concentration in plasma after dosing. The conditions noted are these: 24 h; dosed: Di-n-butyl phthalate; 100 mg/kg; oral; Male; Sprague-Dawley.
Series [15] has as its system Rat. The experiment in a line: concentration in plasma after dosing. The conditions noted are these: 5 h; dosed: Di-n-butyl phthalate; 20 mg/kg; iv; Male; Sprague-Dawley.
Series [16] concerns Rat. Kind of series: concentration in plasma after dosing. The note with it: 0.5 h; dosed: Di-n-butyl phthalate; 50 mg/kg; oral; Male; Sprague-Dawley.
In series [17] the test system is Rat. Kind of series: concentration in brain after dosing. The conditions noted are these: 24 h; dosed: Perfluorodecanoic acid; 10 mg/kg; oral; Male; Harlan Sprague Dawley.
Series [18] has as its system Rat. The experiment in a line: concentration in liver after dosing. The conditions noted are these: 3360 h; dosed: Perfluorodecanoic acid; 10 mg/kg; oral; Male; Harlan Sprague Dawley.
Series [19] deals with Rat. The experiment in a line: concentration in plasma after dosing. The note with it: dosed: Perfluorodecanoic acid, 2 mg/kg, iv, Male, F344.
The subject of series [20] is Rat. The experiment in a line: concentration in plasma after dosing. The note with it: dosed: Perfluorodecanoic acid, 2 mg/kg, iv, Male, F344. The source holds these as a separate data set.
The test system of series [21] is Rat. The experiment in a line: concentration in kidney after dosing. The conditions noted are these: 3360 h; dosed: Perfluorodecanoic acid; 10 mg/kg; oral; Female; Harlan Sprague Dawley.
In series [22] the test system is Rat. Kind of series: concentration in kidney after dosing. The note with it: 1848 h; dosed: Perfluorodecanoic acid; 10 mg/kg; oral; Female; Harlan Sprague Dawley.
Series [23] has as its system Rat. The experiment in a line: concentration in kidney after dosing. The note with it: 24 h; dosed: Perfluorodecanoic acid; 10 mg/kg; oral; Female; Harlan Sprague Dawley.
For series [24], the system named is Rat. Kind of series: concentration in plasma after dosing. The conditions noted are these: 12 h; dosed: Primidone; 30 mg/kg; oral; Male; F344.
Series [25] has as its system Rat. The experiment in a line: concentration in liver after dosing. The note with it: 20 min; dosed: Thiodiglycolic Acid; 20 mg/kg; iv; Female; F344.
The subject of series [26] is Rat. The experiment in a line: concentration in liver after dosing. The note with it: 1 h; dosed: Thiodiglycolic Acid; 20 mg/kg; iv; Male; Harlan Sprague Dawley.
Series [27] has as its system Rat. Kind of series: concentration in thymus after dosing. The conditions noted are these: 1 h; dosed: Thiodiglycolic Acid; 20 mg/kg; iv; Female; Harlan Sprague Dawley.
The test system of series [28] is Rat. Kind of series: concentration in plasma after dosing. The conditions noted are these: 3 h; dosed: Thiodiglycolic Acid; 20 mg/kg; iv; Female; Harlan Sprague Dawley.
Series [29] concerns Rat. Kind of series: concentration in plasma after dosing. The note with it: 3 h; dosed: Thiodiglycolic Acid; 20 mg/kg; iv; Female; Harlan Sprague Dawley. This is another data set of the same source.
Series [30] concerns Rat. The experiment in a line: concentration in plasma after dosing. The conditions noted are these: 40 min; dosed: Thiodiglycolic Acid; 20 mg/kg; iv; Male; Harlan Sprague Dawley.
The subject of series [31] is Rat. The experiment in a line: concentration in plasma after dosing. The conditions noted are these: dosed: dichloroacetic acid, 100 mg/kg, oral, Male, F344.
In series [32] the test system is Rat. The experiment in a line: concentration in plasma after dosing. The note with it: dosed: dichloroacetic acid, 100 mg/kg, oral, Male, F344. This is another data set of the same source.
For another series, the system named is human. The note with it: dosed: tetrachloroethylene, 144 ppm, inhalation, duration: 4 hr, male. The gist of the method: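 Sampling and analytical methods are those of each source and frequently went unreported. The concentration-versus-time and amount-versus-time points were compiled from published in vivo toxicokinetic studies and two structured collections. Most were digitised from plot screenshots with WebPlotDigitizer, with others copied from tables, in the reported units.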

Series [33] concerns rat. Kind of series: concentration in plasma after dosing. The conditions noted are these: dosed: trichloroethylene, 600.4 ppm, inhalation, duration: 4 hr, female, Fischer-344.

Regarding `Cc1cccc(Nc2cc(Cl)nc(SCC(=O)O)n2)c1C`, the concentration in plasma stood at 401 ng/mL in the series with Rat [1] and 2450 ng/mL in the series on Rat [2].

For `ClCCOCOCCCl` [Bis 2-Chloroethoxy Methane], the concentration in heart with Rat [3] turned out to be 46.5 ng/g; in the series with Rat [4] it was 6490 ng/g. The concentration in plasma in the series with Rat [5] was found to be 87.3 ng/mL; with Rat [6], 840 ng/mL.

Molecule `OCCC(F)(F)C(F)(F)C(F)(F)C(F)(F)C(F)(F)C(F)(F)C(F)(F)C(F)(F)F` [Fluorotelomer alcohol 8+2] showed a concentration in liver in the series on Rat [7] of 4670 ng/g. The concentration in plasma was 2220 ng/mL in the series on Rat [8] (0.75 h), 28.7 ng/mL in the series with Rat [8] (12 h), 274 ng/mL in the series on Rat [10] (0.5 h) and 10.3 ng/mL in the series on Rat [10] (9 h). In the series on Rat [9], the concentration in kidney was found to be 3400 ng/g.

`CCCCOC(=O)c1ccccc1C(=O)O` [Mono-n-butyl phthalate]: the concentration in plasma came to 1190 ng/mL with Rat [11]; 8650 ng/mL in the series on Rat [12]; 29700 ng/mL with Rat [13]; 2770 ng/mL with Rat [14]; 1030 ng/mL in the series on Rat [15]; 20500 ng/mL in the series with Rat [16].

`O=C(O)C(F)(F)C(F)(F)C(F)(F)C(F)(F)C(F)(F)C(F)(F)C(F)(F)C(F)(F)C(F)(F)F` [Perfluorodecanoic acid] had a concentration in brain in the series on Rat [17] of 2840 ng/g. Besides, the concentration in liver with Rat [18] was found to be 6930 ng/g. The concentration in plasma in the series with Rat [19] (24 h) was 5510 ng/mL; in the series with Rat [19] (1848 h) it was 410 ng/mL; with Rat [20] (6 h), 5760 ng/mL; in the series on Rat [20] (864 h), 777 ng/mL. The concentration in kidney in the series with Rat [21] was 2580 ng/g; in the series with Rat [22], 10100 ng/g; in the series on Rat [23], 57900 ng/g.

As to `CCC1(c2ccccc2)C(=O)NC(=O)NC1=O` [Phenobarbital], in the series on Rat [24], the concentration in plasma was 2660 ng/mL.

In the case of `O=C(O)CSCC(=O)O` [Thiodiglycolic Acid], the concentration in liver in the series on Rat [25] is 162000 ng/g; with Rat [26], 126000 ng/g. In the series on Rat [27], this molecule gave a concentration in thymus of 3010 ng/g. The concentration in plasma in the series on Rat [28] stood at 535 ng/mL; in the series with Rat [29], 676 ng/mL; in the series with Rat [30], 2000 ng/mL.

Take `O=C(O)C(Cl)Cl` [dichloroacetic acid]: the concentration in plasma in the series with Rat [31] (2 min) stood at 2560 ng/mL; in the series with Rat [31] (1.25 h), 43500 ng/mL; in the series with Rat [32] (10 min), 11900 ng/mL; in the series with Rat [32] (4 h) it was 55600 ng/mL.

In the case of `O=C(O)C(Cl)(Cl)Cl` [trichloroacetic acid], the “amount in urine after dosing” value with human (22 h) was found to be 6.91 mg; in the series with human (46 h) it was 2.33 mg; with human (70 h) it was 2.17 mg. Further, the concentration in plasma with rat [33] (0.1633 h) worked out at 10200 ng/mL; in the series with rat [33] (0.5306 h) it was 11400 ng/mL; with rat [33] (0.898 h), 11800 ng/mL; in the series with rat [33] (1.633 h) it was 13400 ng/mL; with rat [33] (2.122 h), 15800 ng/mL; in the series with rat [33] (5.061 h) it was 18300 ng/mL. Besides, the concentration in plasma came out at 5730 ng/mL in the series with rat [33] (21.1 h), 2750 ng/mL in the series with rat [33] (29.06 h) and 1150 ng/mL in the series with rat [33] (46.08 h).

The values are drawn from EPA's CvTdb concentration-time database.
